# This is a sample that favours compounds with a hit; in the whole collection about 3.2% have one here.
# NR2E3 ag-1 = activates human NR2E3 receptor. AID 602229. actives 0.35% (n = 360,000). inhibition of corepressor binding, % at 3.98 µM. CHO-S Gal4-NCOR/VP16-NR2E3 two-hybrid, luciferase. Q9Y5X4;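 active = inhibition above the mean of all tested compounds plus 3 SD, cut at about 70% in these data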;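 note: 0% = DMSO with NR2E3 transfected cells and 100% = cells lacking NR2E3 construct; higher means lower luciferase signal from less NR2E3 corepressor binding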
# NR2E3 ag-2 = agonists of human nuclear receptor NR2E3; GST-NR2E3/biotin-RetCOR TR-FRET, 1536-well; Q9Y5X4; inhibition of corepressor binding, % at 4.78 µM; actives 0.12% (n = 320,000); AID 2300;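 active = percent inhibition above the cutoff of mean plus 3 SD of all tested compounds, set per screening campaign, cut at about 20% in these data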;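 note: 0% = DMSO wells and 100% = biotin wells as full block of FRET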
#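 Material: NR2E3–RetCOR corepressor complex / Incubation: Compound–protein incubation for 5 h at 4 °C / Dosing: compound at 4.8 µM, single dose / Detection: time-resolved FRET / Benchmarks: high control biotin, low control 0.6% DMSO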
# DAX1 inh-1 = blocks DAX1 repression of SF-1 activated StAR promoter; HEK293T StAR-luciferase reporter, SF-1/DAX-1 repression relief; inhibition, % at 6.8 µM; actives 1.1% (n = 370,000); AID 652010;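 active = inhibition above the mean over all tested compounds plus 3 SD, cut at about 3.6% in these data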;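 note: 0% = DAX-1 cells with DMSO and 100% = cells lacking DAX-1 with DMSO; higher inhibition means more luminescence from relief of DAX-1 repression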
# DAX1 inh-2 = NR0B1 (DAX1) inhibition | P51843 | HEK293 Gal4-DAX1 luciferase reporter, luminescence | inhibition, % at 6.75 µM | actives 0.99% (n = 340,000);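 active = inhibition above the mean over all tested compounds plus 3 SD, cut at about 4.2% in these data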;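 note: 0% = DAX1-transfected cells with DMSO and 100% = empty-vector control cells with DMSO; inhibition shows as a rise in luminescence from relieved DAX1 repression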
# Target sequence (P51843 207-470 limits assumed): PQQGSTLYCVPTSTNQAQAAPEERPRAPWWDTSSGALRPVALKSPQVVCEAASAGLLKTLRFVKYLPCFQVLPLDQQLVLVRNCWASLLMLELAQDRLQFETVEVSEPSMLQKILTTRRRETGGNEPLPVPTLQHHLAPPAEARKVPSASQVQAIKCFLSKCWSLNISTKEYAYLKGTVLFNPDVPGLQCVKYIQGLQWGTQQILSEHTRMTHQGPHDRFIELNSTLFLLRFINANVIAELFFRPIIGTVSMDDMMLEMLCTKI
# JMJD2C inh = inhibitors of human GASC-1 (JMJD2C) demethylase | Q9H3R0 | GST-JMJD2C(1-420) H3K9me3 demethylation, DELFIA europium | inhibition, % at 2.35 µM | actives 0.069% (n = 330,000) | AID 2099;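 active = more than half of a compound's replicate wells show inhibition beyond 50%, single wells judged on their own value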;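 note: signal counts dimethyl H3K9 product captured on neutravidin plate; 0% = median of DMSO wells and 100% = 0.3 times that DMSO median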
# SMARCA2 act = SMARCA2 function activation, primary screen; MG213 cells, MMTV-luciferase reporter, dexamethasone, overnight; activation, % at 9.1 µM; actives 1% (n = 370,000); in the data active = activation above about 7.8%;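 note: 0% = vehicle wells and 100% = reference activator wells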
# SMARCA2 act conf = SMARCA2 activation, confirmation screen; shares compounds with SMARCA2 act; MG213 cells, MMTV-luciferase with dexamethasone, luminescence, overnight; MG213 cells expressing E1A, Rb sequestered; DMSO wells 0%, reference activator 100%; activation, % at 9.1 µM; actives 30% (n = 3,500); AID 652260;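 active = activation above its plate's cutoff, the mean activation of tested wells plus 3 SD, cut at about 7.9% in these data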
# GAL4-VP16 Luc = activates GAL4-VP16 luciferase, flagging SMARCA2 activator hits; shares compounds with SMARCA2 act; HEK293 GAL4-VP16 pG5luc reporter, luciferase luminescence; scaled: DMSO wells 0%, SAHA wells 100%; activation, % at 9.1 µM; actives 41% (n = 3,500);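 active = activation above the solvent-only control well mean plus 3 SD, averaged across control plates, cut at about 5.2% in these data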
# Active calls of the source: *; nt = not tested or not shown.
SMILES,NR2E3 ag-1,NR2E3 ag-2,DAX1 inh-1,DAX1 inh-2,JMJD2C inh,SMARCA2 act,SMARCA2 act conf,GAL4-VP16 Luc
CC(C)C[C@H]1COc2cc(F)ccc2S(=O)(=O)N1C,nt,nt,-1,nt,nt,-2,nt,nt
CCCCc1nnc(NC(=O)c2ccc3c(=O)n4c(nc3c2)CCC4)s1,-14,4,0,0,-23,-2,nt,nt
O=C(Nc1ccccc1C(F)(F)F)OCCCN1CCC2(CCC(c3ccccc3)CC2)C1=O (stereo not drawn),nt,nt,-3,nt,nt,-6,nt,nt
Nc1c(C(=O)N2CCOCC2)cnn1Cc1ccccc1,nt,nt,0,nt,nt,-2,nt,nt
C=CCN1CCc2c(cc(O)c(O)c2Cl)C(c2ccccc2)C1 (stereo not drawn),-4,3,1,0,-3,9.2*,5,1
CCOc1ccc(NC(=O)c2nccnc2CO)cc1,-102,1,2,1,3,9.8*,4,9.8*
CC(=Nc1ccccc1)C1=C(O)CSC1=O,-91,2,2,2,11,8.6*,2,4
COc1ccc(CCNC(=O)c2cc3c(C)nn(-c4ccccc4)c3s2)cc1OC,nt,nt,-2,nt,nt,-5,nt,nt
CNC(=S)N/N=C/c1ccccc1Cl,-12,-1,0,1,-5,0,nt,nt
O=C1CC(Sc2ccc(Cl)cc2)C(=O)N1c1ccc2c(c1)OCCO2 (stereo not drawn),-35,-5,0,-1,3,8.4*,-3,0
Cc1ccc(-c2ccnc(=S)[nH]2)cc1,-38,2,0,0,-32,11*,1,2
NNc1nc2c(-c3ccc(Cl)cc3)nnn2c2ccccc12,-103,3,2,5.8*,2,8.4*,7,11*
COc1ccc(OCCN2CCC(C(=O)NC(c3ccc(F)cc3)c3ccc4ccccc4n3)CC2)cc1 (stereo not drawn),1,nt,2,nt,nt,9.6*,-4,-1
CCOC(=O)c1ccc(Nc2ncccc2[N+](=O)[O-])cc1,-77,-3,1,1,0,8.3*,16*,6.2*
CCc1ccccc1-n1ncc(C(=O)Nc2ccc(OC)cc2)c1C,-80,nt,1,2,nt,8.0*,5,12*
Cn1ncc([N+](=O)[O-])c1C(=O)Nc1ccc(-c2nc3ccccc3[nH]2)cc1,-75,1,1,-1,-5,9.6*,12*,2
CC1CCCCC1NC(=O)C(Cc1ccccc1)NS(=O)(=O)c1cccs1 (stereo not drawn),13,0,0,0,19,8.7*,3,0
CCCCCC(=O)N/N=C(\C)c1ccccn1,-17,4,0,0,1,-1,nt,nt
COc1cc(F)ccc1-c1csc(C(C)(O)c2ccc(F)c(F)c2)n1 (stereo not drawn),14,nt,0,nt,nt,9.1*,-4,0
O=C(NCc1ccccn1)c1nnc(Cc2ccc(Cl)cc2)o1,7,9,2,1,-4,9.6*,1,1
COc1ccc(-c2csc(C(O)c3ccc(F)cc3)n2)cn1 (stereo not drawn),-46,nt,0,nt,nt,8.1*,2,2
Cc1cc(O)cc(O[C@H]2OC(CO)[C@H](O)[C@@H](O)[C@H]2O)c1 (stereo partly drawn),-13,2,0,0,-5,1,nt,nt
O=C(COC(=O)CN1C(=O)c2ccccc2C1=O)Nc1ccc(S(=O)(=O)N2CCCC2)cc1,-3,1,0,0,-27,9.4*,-6,0

# Compound activity (PubChem)
